The values that follow come from ChEMBL document CHEMBL4680373, “Evaluation of 5-(Trifluoromethyl)-1,2,4-oxadiazole-Based Class IIa HDAC Inhibitors for Huntington's Disease” (ACS Med Chem Lett, 2021).

For data set [1], the target named is Histone deacetylase 5 (Homo sapiens, UniProt Q9UQL6). Description: Inhibition of HDAC5 (unknown origin) using Boc Lys(TFA) as substrate by fluorogenic assay. The procedure, abridged: (§1)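 Biochemical HDAC isoform assay with the artificial fluorogenic substrate Boc-Lys-(TFA)-AMC, which is specific to class IIa enzymes and HDAC8. IC50 taken as the geometric mean of three experiments.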
Histone deacetylase 5, sequence (Q9UQL6 whole entry, canonical isoform): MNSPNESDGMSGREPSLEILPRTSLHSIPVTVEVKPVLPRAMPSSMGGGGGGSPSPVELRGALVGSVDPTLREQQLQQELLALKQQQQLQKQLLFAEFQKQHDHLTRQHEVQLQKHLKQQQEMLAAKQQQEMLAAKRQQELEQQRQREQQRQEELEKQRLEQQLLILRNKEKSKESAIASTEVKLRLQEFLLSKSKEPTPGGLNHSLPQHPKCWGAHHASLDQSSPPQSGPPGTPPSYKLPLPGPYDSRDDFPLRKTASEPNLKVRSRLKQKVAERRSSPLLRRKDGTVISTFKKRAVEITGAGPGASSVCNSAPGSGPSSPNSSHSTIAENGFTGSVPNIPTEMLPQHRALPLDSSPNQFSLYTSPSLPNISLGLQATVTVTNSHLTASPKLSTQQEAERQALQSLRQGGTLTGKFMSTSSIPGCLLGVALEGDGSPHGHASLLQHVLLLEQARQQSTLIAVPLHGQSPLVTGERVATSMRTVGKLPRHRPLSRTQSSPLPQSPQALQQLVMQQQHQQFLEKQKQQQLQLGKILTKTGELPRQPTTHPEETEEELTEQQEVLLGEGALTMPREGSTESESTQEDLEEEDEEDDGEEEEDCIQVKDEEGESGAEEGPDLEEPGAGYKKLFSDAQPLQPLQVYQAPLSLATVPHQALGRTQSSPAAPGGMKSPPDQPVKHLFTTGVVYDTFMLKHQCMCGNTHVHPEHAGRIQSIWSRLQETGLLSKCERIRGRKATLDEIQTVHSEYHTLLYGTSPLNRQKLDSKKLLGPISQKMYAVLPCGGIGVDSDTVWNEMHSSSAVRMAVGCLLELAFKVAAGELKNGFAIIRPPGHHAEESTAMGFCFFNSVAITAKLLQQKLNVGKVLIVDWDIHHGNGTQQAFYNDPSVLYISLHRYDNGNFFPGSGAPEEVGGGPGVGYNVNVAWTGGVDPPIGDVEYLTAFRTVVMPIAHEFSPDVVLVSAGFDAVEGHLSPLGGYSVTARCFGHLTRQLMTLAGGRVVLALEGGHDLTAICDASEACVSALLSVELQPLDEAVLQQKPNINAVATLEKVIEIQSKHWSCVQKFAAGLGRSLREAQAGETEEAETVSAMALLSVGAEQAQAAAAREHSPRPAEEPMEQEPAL

Data set [2] deals with T1, Histone deacetylase 8 (Homo sapiens, UniProt Q9BY41).
T1 sequence (Q9BY41 whole entry): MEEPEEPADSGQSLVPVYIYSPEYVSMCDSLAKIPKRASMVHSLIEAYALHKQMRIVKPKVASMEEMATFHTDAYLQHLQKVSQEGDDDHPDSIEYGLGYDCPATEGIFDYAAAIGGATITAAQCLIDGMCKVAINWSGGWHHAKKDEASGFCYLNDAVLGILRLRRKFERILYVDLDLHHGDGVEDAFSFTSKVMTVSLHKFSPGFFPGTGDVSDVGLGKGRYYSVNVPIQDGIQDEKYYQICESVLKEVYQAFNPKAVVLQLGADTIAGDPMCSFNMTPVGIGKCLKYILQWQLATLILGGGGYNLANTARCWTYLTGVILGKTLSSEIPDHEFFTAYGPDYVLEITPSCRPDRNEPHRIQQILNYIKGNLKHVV
The data set is described as follows: Inhibition of HDAC8 (unknown origin) using Boc-Lys(TFA) as substrate by fluorogenic assay. The procedure, abridged: as §1

Data set [3] in a line: Oral bioavailability in C57BL/6J mouse at 11.5 mg/kg administered via gavage by LC-MS/MS analysis. Format: ADME, organism-based. As to conditions: in vivo. The procedure, abridged:
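Fed male C57Bl/6 mice dosed once intravenously at 3.3 mg/kg and by oral gavage at 11.5 mg/kg. Compound levels were quantified to derive PK parameters.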

A short description of data set [4]: Inhibition of Class 2A HDAC in human HEK293 cells using Boc-Lys(TFA) as substrate by fluorogenic assay. Format: cell-based.
Data set [5] addresses Muscarinic acetylcholine receptor M2 (Homo sapiens) (UniProt P08172). The data set is described as follows: Displacement of [3H]AF-DX384 from human recombinant M2 receptor at 10 uM incubated for 1 hr by radiometric scintillation counting analysis. The procedure, abridged:
(§2)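 Broad selectivity panel of binding, cellular, functional and enzymatic assays run by a contract lab. Each test was done at a single 10 μM concentration and reported as percent inhibition.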

Data set [6] deals with Muscarinic acetylcholine receptor M3 (Homo sapiens, UniProt P20309). Description: Displacement of [3H]4-DAMP from human recombinant M3 receptor at 10 uM incubated for 1 hr by radiometric scintillation counting analysis. Put shortly:
as §2

Data set [7] has as its target Muscarinic acetylcholine receptor M5 (Homo sapiens) (UniProt P08912). The data set is described as follows: Displacement of [3H]4-DAMP from human recombinant M5 receptor at 10 uM incubated for 1 hr by radiometric scintillation counting analysis. Put shortly: as §2
The target of data set [8] is Cav1.2 (voltage-dependent L-type calcium channel subunit alpha-1C) (Rattus norvegicus, UniProt P22002). Description: Displacement of [3H]Diltiazem from Cav1.2 in rat brain at 10 uM incubated for 120 mins by radiometric scintillation counting analysis. Type of data set: tissue-based. As to conditions: probe [3H]Diltiazem. The procedure, abridged:
as §2

Data set [9] addresses Muscarinic acetylcholine receptor M1 (Homo sapiens, UniProt P11229). The data set is described as follows: Displacement of [3H]pirenzapine from human recombinant M1 receptor incubated for 1 hr by radiometric scintillation counting analysis.
The target in data set [10] is Cytochrome P450 2D6 (Homo sapiens, UniProt P10635). The data set is described as follows: Inhibition of CYP2D6 in human liver microsomes using dextromethorphan as substrate incubated for 15 mins by LC-MS/MS analysis. Type of data set: ADME.
Data set [11] is described as follows: Stability of the compound in simulated gastric fluid at 10 uM at pH 1.2 incubated for 4 hrs by LC-MS/MS analysis.
The nature of data set [12]: Toxicity in CBAxC57BL/6J mouse assessed as effect on body weight at 10 to 100 mg/kg, po bid for 14.5 days. Type of data set: organism-based. As to conditions: in vivo, 348 h, dose 10-100 mg/kg, time 14.5 day. Put shortly: (§3)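 R6/2 HD mice and wild-type littermates, male and female, were dosed orally b.i.d. at 10, 30 or 100 mg/kg or with vehicle for 14.5 days. Vehicle was 10% (w/v) hydroxypropyl-β-cyclodextrin in 50 mM citrate buffer. Body weight, body temperature, passive observations and active manipulation scores were recorded. Blood and brain were collected 2 h after the final dose.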

The nature of data set [13]: Toxicity in CBAxC57BL/6J mouse assessed as effect on body temperature at 10 to 100 mg/kg, po bid for 14.5 days. Format: organism-based. As to conditions: in vivo, 348 h, dose 10-100 mg/kg, time 14.5 day. The procedure, abridged:
as §3

A short description of data set [14]: Toxicity in CBAxC57BL/6J mouse assessed as effect on ataxia at 10 to 100 mg/kg, po bid for 14.5 days. Type of data set: organism-based. As to conditions: in vivo, 348 h, dose 10-100 mg/kg, time 14.5 day. The procedure, abridged: as §3
Data set [15] is described as follows: Toxicity in CBAxC57BL/6J mouse assessed as effect on irritability at 10 to 100 mg/kg, po bid for 14.5 days. As to conditions: in vivo, 348 h, dose 10-100 mg/kg, time 14.5 day. Type of data set: organism-based. Put shortly: as §3

Where only a bound is given, the exact number is not on record here.

Cav1.2 (voltage-dependent L-type calcium channel subunit alpha-1C), sequence (P22002 whole entry): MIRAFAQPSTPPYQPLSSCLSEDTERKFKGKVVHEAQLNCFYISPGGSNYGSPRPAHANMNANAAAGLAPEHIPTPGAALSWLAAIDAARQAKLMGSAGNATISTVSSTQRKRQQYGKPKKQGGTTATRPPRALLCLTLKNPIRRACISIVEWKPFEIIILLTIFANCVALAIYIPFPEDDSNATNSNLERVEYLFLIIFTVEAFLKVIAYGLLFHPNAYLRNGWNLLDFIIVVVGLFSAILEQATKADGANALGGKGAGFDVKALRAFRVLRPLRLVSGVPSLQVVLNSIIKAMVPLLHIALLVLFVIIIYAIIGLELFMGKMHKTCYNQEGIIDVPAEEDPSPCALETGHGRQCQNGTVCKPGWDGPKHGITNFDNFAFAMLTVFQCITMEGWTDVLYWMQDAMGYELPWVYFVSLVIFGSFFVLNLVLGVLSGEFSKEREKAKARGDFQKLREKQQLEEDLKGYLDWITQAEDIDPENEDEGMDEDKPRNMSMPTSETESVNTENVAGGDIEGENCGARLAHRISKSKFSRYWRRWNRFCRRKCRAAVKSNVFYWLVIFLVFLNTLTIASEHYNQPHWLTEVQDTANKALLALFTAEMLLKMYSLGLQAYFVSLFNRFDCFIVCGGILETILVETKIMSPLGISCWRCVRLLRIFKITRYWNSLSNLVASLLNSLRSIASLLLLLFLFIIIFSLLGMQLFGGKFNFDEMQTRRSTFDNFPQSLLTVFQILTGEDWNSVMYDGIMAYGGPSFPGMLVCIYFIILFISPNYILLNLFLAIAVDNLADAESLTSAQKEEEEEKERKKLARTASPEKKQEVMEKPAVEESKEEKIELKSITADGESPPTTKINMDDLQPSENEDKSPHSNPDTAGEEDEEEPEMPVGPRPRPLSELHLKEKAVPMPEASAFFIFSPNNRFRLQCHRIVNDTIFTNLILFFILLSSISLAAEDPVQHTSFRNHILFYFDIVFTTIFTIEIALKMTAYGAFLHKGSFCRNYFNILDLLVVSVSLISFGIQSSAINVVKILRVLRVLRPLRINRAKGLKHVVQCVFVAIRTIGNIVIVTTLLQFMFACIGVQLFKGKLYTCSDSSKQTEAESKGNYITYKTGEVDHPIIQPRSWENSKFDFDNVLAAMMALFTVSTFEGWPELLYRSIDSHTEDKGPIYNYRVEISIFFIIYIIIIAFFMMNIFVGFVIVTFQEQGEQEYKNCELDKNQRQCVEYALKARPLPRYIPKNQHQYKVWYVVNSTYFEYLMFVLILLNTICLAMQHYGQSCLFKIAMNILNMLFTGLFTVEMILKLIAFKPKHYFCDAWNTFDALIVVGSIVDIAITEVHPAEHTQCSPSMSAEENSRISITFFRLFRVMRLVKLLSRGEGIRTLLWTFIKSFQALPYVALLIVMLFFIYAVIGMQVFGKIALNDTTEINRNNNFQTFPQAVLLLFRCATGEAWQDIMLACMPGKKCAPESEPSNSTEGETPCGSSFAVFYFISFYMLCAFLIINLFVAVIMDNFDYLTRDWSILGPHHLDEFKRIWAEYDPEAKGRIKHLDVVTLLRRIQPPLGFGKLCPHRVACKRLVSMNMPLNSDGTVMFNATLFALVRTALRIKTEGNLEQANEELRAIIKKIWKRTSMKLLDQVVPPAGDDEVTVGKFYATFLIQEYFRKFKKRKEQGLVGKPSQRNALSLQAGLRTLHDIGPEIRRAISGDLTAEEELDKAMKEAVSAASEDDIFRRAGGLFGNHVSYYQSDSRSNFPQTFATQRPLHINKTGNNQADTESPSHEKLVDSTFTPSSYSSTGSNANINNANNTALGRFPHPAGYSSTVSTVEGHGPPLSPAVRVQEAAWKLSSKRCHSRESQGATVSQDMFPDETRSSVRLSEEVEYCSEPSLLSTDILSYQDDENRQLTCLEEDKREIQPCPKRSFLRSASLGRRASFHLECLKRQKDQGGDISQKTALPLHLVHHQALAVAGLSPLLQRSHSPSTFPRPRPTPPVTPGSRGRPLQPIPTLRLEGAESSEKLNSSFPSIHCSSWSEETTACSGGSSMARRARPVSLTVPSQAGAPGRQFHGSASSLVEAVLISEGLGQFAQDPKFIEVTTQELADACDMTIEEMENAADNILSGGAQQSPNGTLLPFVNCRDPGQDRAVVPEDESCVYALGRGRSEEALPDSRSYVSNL
Muscarinic acetylcholine receptor M2 (Homo sapiens), sequence (P08172 whole entry): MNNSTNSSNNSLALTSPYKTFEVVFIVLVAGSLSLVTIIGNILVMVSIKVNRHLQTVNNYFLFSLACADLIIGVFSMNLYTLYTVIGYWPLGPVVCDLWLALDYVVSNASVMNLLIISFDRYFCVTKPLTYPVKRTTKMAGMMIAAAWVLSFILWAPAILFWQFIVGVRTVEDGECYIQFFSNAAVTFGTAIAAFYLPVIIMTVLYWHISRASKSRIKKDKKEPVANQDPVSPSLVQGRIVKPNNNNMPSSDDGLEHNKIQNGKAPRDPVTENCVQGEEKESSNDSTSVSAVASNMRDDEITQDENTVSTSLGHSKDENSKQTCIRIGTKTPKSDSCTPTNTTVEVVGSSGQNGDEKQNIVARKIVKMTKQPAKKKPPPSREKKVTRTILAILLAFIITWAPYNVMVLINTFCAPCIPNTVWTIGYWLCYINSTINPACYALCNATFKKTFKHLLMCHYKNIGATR
Muscarinic acetylcholine receptor M3, sequence (P20309 whole entry, looked up): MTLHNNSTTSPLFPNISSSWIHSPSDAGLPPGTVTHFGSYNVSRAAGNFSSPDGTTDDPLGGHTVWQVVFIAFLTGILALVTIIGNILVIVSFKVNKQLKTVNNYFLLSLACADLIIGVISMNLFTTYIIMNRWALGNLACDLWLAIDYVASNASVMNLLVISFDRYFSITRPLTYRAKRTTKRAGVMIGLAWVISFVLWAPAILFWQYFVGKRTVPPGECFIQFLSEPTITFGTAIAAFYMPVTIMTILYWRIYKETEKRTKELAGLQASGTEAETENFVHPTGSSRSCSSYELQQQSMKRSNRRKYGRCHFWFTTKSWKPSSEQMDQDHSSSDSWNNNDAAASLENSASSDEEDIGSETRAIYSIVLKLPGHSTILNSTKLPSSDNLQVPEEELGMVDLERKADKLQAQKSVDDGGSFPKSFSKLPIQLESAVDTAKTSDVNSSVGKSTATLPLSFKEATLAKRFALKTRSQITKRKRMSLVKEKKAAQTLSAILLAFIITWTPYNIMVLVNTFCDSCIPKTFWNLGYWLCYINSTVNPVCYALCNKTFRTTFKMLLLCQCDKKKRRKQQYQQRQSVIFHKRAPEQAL
Muscarinic acetylcholine receptor M1, sequence (P11229 whole entry): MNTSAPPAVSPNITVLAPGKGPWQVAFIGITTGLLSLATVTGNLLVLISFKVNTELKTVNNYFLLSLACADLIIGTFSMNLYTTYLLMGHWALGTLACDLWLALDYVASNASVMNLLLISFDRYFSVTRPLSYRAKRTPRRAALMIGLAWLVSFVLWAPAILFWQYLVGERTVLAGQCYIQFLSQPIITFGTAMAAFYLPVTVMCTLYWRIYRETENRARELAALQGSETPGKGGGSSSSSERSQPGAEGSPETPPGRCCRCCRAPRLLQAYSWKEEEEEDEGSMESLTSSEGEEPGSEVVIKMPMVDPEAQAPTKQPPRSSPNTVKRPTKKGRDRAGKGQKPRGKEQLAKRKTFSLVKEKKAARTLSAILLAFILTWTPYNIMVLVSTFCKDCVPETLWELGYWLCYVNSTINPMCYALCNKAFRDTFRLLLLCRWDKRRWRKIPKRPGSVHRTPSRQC

For `C[C@H](CN1CCC[C@@H]1C)NC(=O)c1ccc(-c2noc(C(F)(F)F)n2)cc1`, the IC50 in data set [1] was 20 nM; in data set [2], 2000 nM; in [4], 10 nM; in [10], greater than 50000 nM. In data set [3], this molecule yielded a bioavailability of 100%. The inhibition in [5], in data set [6] and in data set [7] was greater than 80% each time. For the same molecule, the inhibition at 2 h, 10 µM in data set [8] is greater than 50%. In data set [9], the Kd is greater than 5000 nM. Further, the Stability entry in data set [11] is listed as “Stable”. In addition, the Activity result in data set [12], in [13], in data set [14] and in data set [15] was “Non-Toxic” each time.
